In assay [1] the target is Maltase-glucoamylase, intestinal (Rattus norvegicus). Briefly: Inhibition of rat intestinal maltase using maltose as substrate by colorimetric analysis.
Assay [2] in a line: Inhibition of Saccharomyces cerevisiae alpha-glucosidase using 4-nitrophenyl alpha D-glucopyranoside as substrate assessed as release of 4-nitrophenol incubated for 5 mins prior to substrate addition measured after 10 mins. The method in brief:
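Yeast α-glucosidase assayed at 37 °C with 4-nitrophenyl α-D-glucopyranoside as substrate in 10 mM sodium phosphate buffer, pH 7.28. […] Absorbance rise at 400 nm compared with a DMSO control; IC50 read graphically from percent activity versus log concentration.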

Assay [3] has as its target Lactase/phlorizin hydrolase (Rattus norvegicus, UniProt Q02401). Briefly: Inhibition of rat intestinal lactase using lactose as substrate by colorimetric analysis.
Assay [4] can be described thus: Inhibition of rat alpha-amylase using amylose as substrate by colorimetric analysis.

pIC50: −log10 of the molar value.

Sequence of Lactase/phlorizin hydrolase (Q02401 868-1928 limits assumed): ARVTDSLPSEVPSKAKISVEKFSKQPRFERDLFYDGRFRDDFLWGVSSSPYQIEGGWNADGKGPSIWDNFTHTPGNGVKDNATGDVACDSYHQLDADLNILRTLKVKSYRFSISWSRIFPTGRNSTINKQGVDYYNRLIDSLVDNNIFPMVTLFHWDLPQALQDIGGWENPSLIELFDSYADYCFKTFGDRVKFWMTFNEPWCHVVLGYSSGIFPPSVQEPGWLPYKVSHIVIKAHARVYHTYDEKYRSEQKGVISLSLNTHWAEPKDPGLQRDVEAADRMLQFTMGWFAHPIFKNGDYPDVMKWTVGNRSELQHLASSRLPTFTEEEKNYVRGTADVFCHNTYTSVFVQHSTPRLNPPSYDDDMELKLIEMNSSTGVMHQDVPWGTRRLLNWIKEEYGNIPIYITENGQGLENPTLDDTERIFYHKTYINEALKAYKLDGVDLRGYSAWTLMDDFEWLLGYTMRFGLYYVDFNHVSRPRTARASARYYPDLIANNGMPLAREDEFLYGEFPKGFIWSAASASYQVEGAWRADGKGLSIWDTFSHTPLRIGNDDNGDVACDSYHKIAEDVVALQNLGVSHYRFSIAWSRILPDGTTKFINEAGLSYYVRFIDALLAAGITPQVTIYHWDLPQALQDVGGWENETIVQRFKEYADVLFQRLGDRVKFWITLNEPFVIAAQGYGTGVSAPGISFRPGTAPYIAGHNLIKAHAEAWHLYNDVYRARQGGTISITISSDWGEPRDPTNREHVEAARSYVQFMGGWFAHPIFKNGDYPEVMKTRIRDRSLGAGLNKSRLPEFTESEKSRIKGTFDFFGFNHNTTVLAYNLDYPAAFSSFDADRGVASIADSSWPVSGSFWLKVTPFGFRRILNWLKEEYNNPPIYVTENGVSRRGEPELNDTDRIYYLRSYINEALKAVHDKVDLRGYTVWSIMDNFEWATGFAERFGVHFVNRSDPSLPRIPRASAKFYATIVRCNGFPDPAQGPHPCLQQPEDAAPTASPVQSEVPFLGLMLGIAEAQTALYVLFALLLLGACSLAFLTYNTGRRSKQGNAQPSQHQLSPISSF

For the compound `Cc1ccc(S(=O)(=O)Nc2ccc3c(c2)C(=O)N(CCOc2cccc(O)c2)C3=O)cc1`, the pIC50 in assay [1] was 4.25; in assay [2] it was 4.54; in assay [3], 3.96; in assay [4], under 3.70.

Take `Cc1ccc(S(=O)(=O)Nc2ccc3c(c2)C(=O)N(CCOc2ccc(O)cc2)C3=O)cc1`: the pIC50 in assay [1] is 4.32; in assay [2] it was 4.59; in assay [3], 4.00; in assay [4], under 3.70.

As for `C[C@H]1O[C@H](O[C@H]2[C@H](O)[C@@H](O)[C@@H](O[C@H]3[C@H](O)[C@@H](O)C(O)O[C@@H]3CO)O[C@@H]2CO)[C@H](O)[C@@H](O)[C@@H]1N[C@H]1C=C(CO)[C@@H](O)[C@H](O)[C@H]1O` (stereo not given in full) [ACARBOSE], the pIC50 in assay [2] was 3.63; in assay [3], 3.78; in assay [4], 5.06.

In the case of `Cc1ccc(S(=O)(=O)Nc2ccc3c(c2)C(=O)N(CCCCBr)C3=O)cc1`, the pIC50 in assay [1] was under 3.70; in assay [2], 4.16; in assay [3] it was under 3.70; in assay [4] it was under 3.70.

Take `Cc1ccc(S(=O)(=O)Nc2ccc3c(c2)C(=O)N(CCNc2ccc(O)c(O)c2)C3=O)cc1`: the pIC50 in assay [1] is 4.54; in assay [2], 4.35; in assay [3] it was 4.18; in assay [4], under 3.70.

In the case of `Cc1ccc(S(=O)(=O)Nc2ccc3c(c2)C(=O)N(Cc2ccc(Cl)cc2)C3=O)cc1`, the negative-log IC50 (pIC50) is 3.73 in assay [1], 4.49 in assay [2], 3.81 in assay [3] and under 3.70 in assay [4].

As to `Cc1ccc(S(=O)(=O)Nc2ccc3c(c2)C(=O)N(Cc2ccc(C(N)=O)cc2)C3=O)cc1`, the values for the pIC50 in assay [2], in assay [3] and in assay [4] were 4.22, 4.07 and under 3.70, respectively.

Turning to `Nc1ccc2c(c1)C(=O)N(CCNc1ccccc1)C2=O`, the pIC50 in assay [1] is 3.84; in assay [2], 3.86; in assay [3], under 3.70; in assay [4], under 3.70.

With `Cc1ccc(S(=O)(=O)Nc2ccc3c(c2)C(=O)N(Cc2ccccc2F)C3=O)cc1`, the pIC50 in assay [1] is 3.71; in assay [2], 4.39; in assay [3], 3.74; in assay [4] it was under 3.70.

Take `Cc1ccc(S(=O)(=O)Nc2ccc3c(c2)C(=O)N(Cc2ccc(C#N)cc2)C3=O)cc1`: the pIC50 in assay [2] is 4.18; in assay [3], 3.70; in assay [4] it was under 3.70.

For `O=C1c2ccc([N+](=O)[O-])cc2C(=O)N1CCNc1ccccc1`, the pIC50 in assay [1] was 3.95; in assay [2], 4.16; in assay [3], under 3.70; in assay [4], under 3.70.

`Cc1ccc(S(=O)(=O)Nc2ccc3c(c2)C(=O)N(Cc2ccc(O)c(O)c2)C3=O)cc1`: the pIC50 in assay [2] was 4.14; in assay [3] it was 3.78; in assay [4], under 3.70.

In the case of `Cc1ccc(S(=O)(=O)Nc2ccc3c(c2)C(=O)N(CCCBr)C3=O)cc1`, the values for the pIC50 in assay [2], in assay [3] and in assay [4] were 4.05, under 3.70 and under 3.70, respectively.

As for `Cc1ccc(S(=O)(=O)Nc2ccc3c(c2)C(=O)N(Cc2ccccc2)C3=O)cc1`, the pIC50 in assay [1] was under 3.70; in assay [2] it was 4.27; in assay [3], under 3.70; in assay [4], under 3.70.

On to `Cc1ccc(S(=O)(=O)Nc2ccc3c(c2)C(=O)N(CCNc2ccccc2)C3=O)cc1`, for which the pIC50 in assay [1] was 4.00; in assay [2], 4.23; in assay [3] it was 3.75; in assay [4], under 3.70.

On to `Cc1ccc(S(=O)(=O)Nc2ccc3c(c2)C(=O)N(CCBr)C3=O)cc1`, for which the pIC50 was under 3.70 in assay [1], 4.03 in assay [2], under 3.70 in assay [3] and under 3.70 in assay [4].

As for `Cc1ccc(S(=O)(=O)Nc2ccc3c(c2)C(=O)N(C)C3=O)cc1`, the pIC50 in assay [1], in assay [2], in assay [3] and in assay [4] was under 3.70 each time.

`O=C1c2ccccc2C(=O)N1CCNc1ccccc1`: the pIC50 is 3.73 in assay [1], under 3.70 in assay [2], under 3.70 in assay [3] and under 3.70 in assay [4].

For `Cc1ccc(S(=O)(=O)Nc2ccc3c(c2)C(=O)N(Cc2ccc(Cl)c(Cl)c2)C3=O)cc1`, the pIC50 is 3.91 in assay [1], 4.54 in assay [2], 4.00 in assay [3] and under 3.70 in assay [4].

With `Cc1ccc(S(=O)(=O)Nc2ccc3c(c2)C(=O)N(N2CCOCC2)C3=O)cc1`, the negative logarithm of the IC50 (pIC50) in assay [2] is 4.28; in assay [3] it was under 3.70; in assay [4], under 3.70.

As to `Cc1ccc(S(=O)(=O)Nc2ccc3c(c2)C(=O)N(CCOc2ccccc2)C3=O)cc1`, the pIC50 in assay [2] was 4.33; in assay [3], 3.77; in assay [4], under 3.70.

`Cc1ccc(S(=O)(=O)Nc2ccc3c(c2)C(=O)N(Cc2ccc(F)cc2)C3=O)cc1`: the results for the negative-log IC50 (pIC50) in assay [2], in assay [3] and in assay [4] were 4.37, 3.76 and under 3.70, respectively.

One may read the pIC50 as the negative decadic logarithm of the IC50, by convention in mol/L.

Source of the values: ChEMBL document CHEMBL2346551, “A new series of N2-substituted-5-(p-toluenesulfonylamino)phthalimide analogues as α-glucosidase inhibitors” (Bioorg Med Chem Lett, 2013).
